What was measured:
HeLa = assay: Cytotoxicity against TdT-deficient human HeLa cells assessed as growth inhibition after 24 to 48 hrs by MTT assay; type: cell-based
Method in brief: (§1)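 MOLT-4 cells were grown in RPMI-1640 and HeLa cells in DMEM, with 10% FCS at 37 °C. Cells were seeded at 10^5 per well, given 24 h to attach, then exposed to compounds (0.1–100 range) for 24 or 48 h. MTT at 1 mg/mL was added for 2 h at 37 °C, formazan was dissolved in DMSO, and absorbance read at 550 nm versus 0.5% DMSO vehicle. IC50 was obtained by regression, in triplicate.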

MOLT-4 = assay: Cytotoxicity against human MOLT4 cells overexpressing TdT assessed as growth inhibition after 24 to 48 hrs by MTT assay; type: functional, cell-based; method in brief: as §1
DNA polymerase beta = DNA polymerase beta (Homo sapiens, UniProt P06746); assay: Inhibition of human recombinant DNA polymerase beta
[1] = molecular target: T1, DNA polymerase lambda (Homo sapiens) (UniProt Q9UGP5); assay: Inhibition of human recombinant full length DNA polymerase lambda TdT-like activity using [3H]dNTP as substrate after 10 mins by scintillation counting analysis
T1 sequence (whole entry): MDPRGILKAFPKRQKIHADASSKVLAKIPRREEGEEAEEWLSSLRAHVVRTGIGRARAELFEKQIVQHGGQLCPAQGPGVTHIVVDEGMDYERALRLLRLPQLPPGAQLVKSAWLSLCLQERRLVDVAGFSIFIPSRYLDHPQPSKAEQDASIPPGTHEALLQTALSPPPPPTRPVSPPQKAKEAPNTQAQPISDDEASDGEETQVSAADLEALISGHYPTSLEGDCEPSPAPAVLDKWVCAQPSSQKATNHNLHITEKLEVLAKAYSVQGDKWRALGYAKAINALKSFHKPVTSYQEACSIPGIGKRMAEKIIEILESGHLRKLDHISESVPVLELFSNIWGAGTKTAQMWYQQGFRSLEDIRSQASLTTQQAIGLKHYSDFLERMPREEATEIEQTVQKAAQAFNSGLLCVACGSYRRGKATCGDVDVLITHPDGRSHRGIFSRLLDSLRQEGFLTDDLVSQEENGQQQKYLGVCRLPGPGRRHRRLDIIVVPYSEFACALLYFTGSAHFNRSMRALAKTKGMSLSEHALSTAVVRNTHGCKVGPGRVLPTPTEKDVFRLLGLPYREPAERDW
Method in brief: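 Full-length recombinant human pol λ (>90% pure) was tested for template-independent activity. Acid-insoluble radioactivity was counted, and ID50 came from dose–response fitting.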

[2] = molecular target: T1, DNA polymerase lambda (Homo sapiens); assay: Inhibition of human recombinant full length DNA polymerase lambda using [3H]dTTP as substrate and 10 poly(dA)/oligo(dT) as template-primer after 15 mins by scintillation counting analysis
Method in brief: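 Recombinant full-length human pol λ at 50 nM was assayed with 0.2 μM poly(dA)/oligo(dT)10:1 (3′-OH ends) and 5 μM [3H]dTTP (5 Ci/mmol). Incubation was 15 min at 37 °C. TCA precipitates were scintillation counted.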

[3] = molecular target: DNA nucleotidylexotransferase (Homo sapiens, UniProt P04053); assay: Inhibition of human recombinant TdT using [3H]dNTP as substrate after 10 mins by scintillation counting analysis
Method in brief: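 TdT was from Trevigen. TCA-precipitated radioactivity was counted. ID50 came from dose–response fitting. For kinetics, DNA or dNTP was varied at increasing inhibitor, and Ki was obtained via Cheng–Prusoff for a competitive model.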

DNA nucleotidylexotransferase, sequence (P04053 whole entry): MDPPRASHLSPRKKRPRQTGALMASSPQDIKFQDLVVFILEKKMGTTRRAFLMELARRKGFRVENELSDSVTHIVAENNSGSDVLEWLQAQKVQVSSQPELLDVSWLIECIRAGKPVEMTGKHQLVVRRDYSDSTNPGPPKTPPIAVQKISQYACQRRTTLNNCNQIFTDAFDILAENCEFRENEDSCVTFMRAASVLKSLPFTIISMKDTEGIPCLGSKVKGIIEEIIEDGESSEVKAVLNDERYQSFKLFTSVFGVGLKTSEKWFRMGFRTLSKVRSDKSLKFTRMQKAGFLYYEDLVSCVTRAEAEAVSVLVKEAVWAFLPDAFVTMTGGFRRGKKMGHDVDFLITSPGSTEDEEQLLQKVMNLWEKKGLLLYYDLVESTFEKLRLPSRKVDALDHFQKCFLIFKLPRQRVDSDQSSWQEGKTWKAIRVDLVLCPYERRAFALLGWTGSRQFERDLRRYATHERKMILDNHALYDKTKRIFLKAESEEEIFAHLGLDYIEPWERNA

Row | SMILES | IC50 (DNA polymerase beta) [µM] | ID50 [1] [µM] | ID50 [2] [µM] | ID50 [3] [µM] | IC50 (HeLa) [µM] | IC50 (MOLT-4) [µM]
1 | CCOC(=O)C(=O)CC(=O)/C=C/c1cc(C(=O)c2ccccc2)cn1Cc1ccc(F)cc1 | > 40 | > 40 | > 40 | > 40 | – | –
2 | CCOC(=O)C(=O)CC(=O)/C=C/c1cc(C(=O)c2ccccc2F)c[nH]1 | > 40 | 27 | > 40 | 20 | > 40 | 15
3 | CCOC(=O)C(=O)CC(=O)/C=C/c1cn(CC(=O)N(C)C)c2ccccc12 | > 40 | > 40 | > 40 | > 40 | – | –
4 | CN(C)C(=O)Cn1cc(/C=C/C(=O)CC(=O)C(=O)O)c2ccccc21 | > 40 | 40 | > 40 | 8.9 | > 40 | > 40
5 | CCCn1cc(/C=C/C(=O)CC(=O)C(=O)OCC)c2ccccc21 | > 40 | > 40 | > 40 | > 40 | – | –
6 | C/C=C/Cn1cc(/C=C/C(=O)CC(=O)C(=O)OCC)c2ccccc21 | > 40 | > 40 | > 40 | > 40 | – | –
7 | CCOC(=O)C(=O)CC(=O)/C=C/c1cn(CCC(C)C)c2ccccc12 | > 40 | > 40 | > 40 | > 40 | – | –
8 | CCOC(=O)C(=O)CC(=O)/C=C/c1cn(-c2ccccc2)c2ccccc12 | – | > 40 | > 40 | > 40 | – | –
9 | CCOC(=O)C(=O)CC(=O)/C=C/c1cn(Cc2ccc(O)cc2)c2ccccc12 | > 40 | > 40 | > 40 | 40 | – | –
10 | CCOC(=O)C(=O)CC(=O)/C=C/c1cc(C(=O)c2ccccc2)cn1Cc1ccccc1 | > 40 | > 40 | > 40 | > 40 | – | –

More lines, main results first:

Row | IC50 (DNA polymerase beta) [µM] | ID50 [1] [µM] | ID50 [2] [µM] | ID50 [3] [µM] | SMILES | IC50 (HeLa) [µM] | IC50 (MOLT-4) [µM]
11 | > 40 | 9 | > 40 | 13.8 | CC(C)=Cn1cc(/C=C/C(=O)CC(=O)C(=O)O)c2ccccc21 | > 40 | 30
12 | > 40 | 40 | > 40 | 2.5 | C=C(C)Cn1cc(/C=C/C(=O)CC(=O)C(=O)O)c2ccccc21 | 40 | 40
13 | > 40 | 5 | > 40 | 7.3 | C/C=C/Cn1cc(/C=C/C(=O)CC(=O)C(=O)O)c2ccccc21 | > 40 | > 40
14 | > 40 | 1.7 | > 40 | 7.9 | O=C(/C=C/c1cn(Cc2ccccc2)c2ccccc12)CC(=O)C(=O)O | > 40 | 15
15 | 40 | > 40 | > 40 | 6.8 | N#Cc1ccc(Cn2cc(C(=O)c3ccccc3)cc2/C=C/C(=O)CC(=O)C(=O)O)cc1 | > 40 | 40
16 | > 40 | > 40 | 6 | > 40 | CCOC(=O)C(=O)CC(=O)/C=C/c1cn(-c2ccc(Cl)cc2)c2ccccc12 | – | –
17 | > 40 | > 40 | > 40 | > 40 | CCOC(=O)C(=O)CC(=O)/C=C/c1cn(C=C(C)C)c2ccccc12 | – | –
18 | > 40 | > 40 | > 40 | > 40 | CCOC(=O)C(=O)CC(=O)/C=C/c1cn(Cc2ccccc2)c2ccccc12 | > 40 | > 40
19 | > 40 | 40 | > 40 | 24 | O=C(/C=C/c1cn(CC(=O)N2CCOCC2)c2ccccc12)CC(=O)C(=O)O | > 40 | > 40
20 | > 40 | > 40 | > 40 | > 40 | CCOC(=O)C(=O)CC(=O)/C=C/c1cn(CC(=O)N2CCOCC2)c2ccccc12 | – | –
21 | 40 | 34 | > 40 | 1.4 | N#Cc1ccc(Cn2cc(/C=C/C(=O)CC(=O)C(=O)O)c3ccccc32)cc1 | > 40 | > 40

Reference: ChEMBL document CHEMBL2440062, “New nucleotide-competitive non-nucleoside inhibitors of terminal deoxynucleotidyl transferase: discovery, characterization, and crystal structure in complex with the target” (J Med Chem, 2013)
